From ChEMBL document CHEMBL1671789, “Evaluation of quinazoline analogues as glucocerebrosidase inhibitors with chaperone activity” (J Med Chem, 2011)
Activity calls are given as the source filed them.

How the values were obtained:
[1] = Inhibition of alpha-galactosidase
[2] = Inhibition of alpha-glucosidase
[3] = tested on: T1, Lysosomal acid glucosylceramidase (Homo sapiens), P04062 [N409S]; test: Activity at recombinant Gcase N370S mutant in human spleen homogenates assessed as hydrolysis of 4-MU-beta-D-glucose at 50 uM; format: tissue-based
T1 sequence (whole entry): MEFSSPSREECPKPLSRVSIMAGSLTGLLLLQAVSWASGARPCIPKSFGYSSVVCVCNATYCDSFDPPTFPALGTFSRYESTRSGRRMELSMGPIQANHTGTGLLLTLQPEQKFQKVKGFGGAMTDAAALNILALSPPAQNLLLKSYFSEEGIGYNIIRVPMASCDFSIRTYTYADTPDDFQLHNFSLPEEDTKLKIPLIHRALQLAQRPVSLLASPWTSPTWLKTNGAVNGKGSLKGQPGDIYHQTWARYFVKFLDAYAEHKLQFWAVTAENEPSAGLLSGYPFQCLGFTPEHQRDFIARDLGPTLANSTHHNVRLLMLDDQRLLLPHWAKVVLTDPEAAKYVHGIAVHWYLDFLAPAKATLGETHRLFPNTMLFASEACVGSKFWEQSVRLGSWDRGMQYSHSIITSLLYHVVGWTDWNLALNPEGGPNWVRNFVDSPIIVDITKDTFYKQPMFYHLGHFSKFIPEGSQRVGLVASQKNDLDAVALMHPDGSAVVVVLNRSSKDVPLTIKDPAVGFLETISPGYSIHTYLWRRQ
Method in brief: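 Enzyme source: human spleen homogenate, 27 μg/well, in 50 mM citric acid/K2PO4 buffer pH 5 with 0.01% Tween20. Compound pin-transferred and preincubated 5 min at room temperature. Substrate 4MU-β-glc at 1 mM final, 45 min at 37 °C. Stopped with 1 M NaOH/1 M glycine pH 10. Fluorescence read at 365 nm excitation, 440 nm emission.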

Activity [1]	Activity [2]	Activity [3]	Compound
inactive	inactive	inactive	Cc1ccc(S(=O)(=O)N2CCN(c3nc(-c4cccs4)nc4[nH]cnc34)CC2)cc1
inactive	inactive	inactive	O=S(=O)(c1ccc(F)cc1)N1CCN(c2nc(-c3ccccc3)nc3cc(Cl)ccc23)CC1
inactive	inactive	inactive	Cc1ccc(S(=O)(=O)N2CCN(c3nc(C#N)nc4ccccc34)CC2)cc1
inactive	inactive	inactive	O=S(=O)(c1ccc(Cl)cc1)N1CCN(c2nc(-c3cccc(Br)c3)nc3ccccc23)CC1
inactive	inactive	inactive	CN1CCN(c2nc(-c3cccs3)nc3ccccc23)CC1
inactive	inactive	inactive	O=S(=O)(c1ccc(Cl)cc1)N1CCN(c2nc(-c3ccc(Cl)cc3)nc3ccccc23)CC1
inactive	inactive	inactive	Cc1ccc(S(=O)(=O)N2CCN(c3nc(-c4cccs4)nc4c3ncn4COC(=O)C(C)(C)C)CC2)cc1
inactive	inactive		CC(=O)c1ccc(S(=O)(=O)N2CCN(c3nc(-c4ccccc4)nc4ccccc34)CC2)cc1
inactive	inactive		O=S(=O)(c1cccc(C(F)(F)F)c1)N1CCN(c2nc(-c3ccccc3)nc3ccccc23)CC1
inactive	inactive		Cc1ccc(S(=O)(=O)N2CCN(c3nc(-c4cscn4)nc4ccccc34)CC2)cc1
inactive	inactive		O=S(=O)(NCCNc1nc(-c2ccco2)nc2ccccc12)c1ccccc1
inactive	inactive		Cc1ccc(S(=O)(=O)N2CCN(c3nc(-c4ccncc4)nc4ccccc34)CC2)cc1
inactive	inactive		Cc1ccc(S(=O)(=O)N2CCN(c3nc(-c4cnccn4)nc4ccccc34)CC2)cc1
inactive	inactive		O=[N+]([O-])c1ccc(S(=O)(=O)N2CCN(c3nc(-c4cccs4)nc4ccccc34)CC2)cc1
inactive	inactive		Cc1ccc(S(=O)(=O)N2CCN(c3cc(-c4cccs4)nc4ccccc34)CC2)cc1
inactive	inactive		O=S(=O)(c1ccccc1C(F)(F)F)N1CCN(c2nc(-c3ccccc3)nc3ccccc23)CC1
inactive	inactive		Cc1ccc(S(=O)(=O)N2CCN(c3nc(-c4ccoc4)nc4ccccc34)CC2)cc1
inactive	inactive		O=S(=O)(c1ccc(F)cc1)N1CCN(c2nc(C3CC3)nc3ccccc23)CC1
inactive	inactive		CCOC(=O)c1ccc(S(=O)(=O)N2CCN(c3nc(-c4ccccc4)nc4ccccc34)CC2)cc1
inactive	inactive		NS(=O)(=O)c1ccc(S(=O)(=O)N2CCN(c3nc(-c4ccccc4)nc4ccccc34)CC2)cc1

Activity [1]	Activity [2]	Activity [3]	Compound
inactive	inactive		O=S(=O)(c1cccc(F)c1)N1CCN(c2nc(-c3cccs3)nc3ccccc23)CC1
inactive	inactive		O=S(=O)(/C=C/c1ccccc1)N1CCN(c2nc(-c3ccccc3)nc3ccccc23)CC1
inactive	inactive		O=S(=O)(c1cccnc1)N1CCN(c2nc(-c3cccs3)nc3ccccc23)CC1
inactive	inactive		O=S(=O)(c1ccc2ccccc2c1)N1CCN(c2nc(-c3ccccc3)nc3ccccc23)CC1
inactive	inactive		O=S(=O)(c1ccccc1C(F)(F)F)N1CCN(c2nc(-c3cccs3)nc3ccccc23)CC1
inactive	inactive		O=S(=O)(c1ccccc1Br)N1CCN(c2nc(-c3cccs3)nc3ccccc23)CC1
inactive	inactive		O=S(=O)(c1nccs1)N1CCN(c2nc(-c3cccs3)nc3ccccc23)CC1
inactive	inactive		Oc1ccc(N2CCN(c3nc(-c4cccs4)nc4ccccc34)CC2)cc1
inactive	inactive		O=S(=O)(/C=C/c1ccccc1)N1CCN(c2nc(-c3cccnc3)nc3ccccc23)CC1
inactive	inactive		Cc1ccc(S(=O)(=O)N2CCN(c3nc(-c4cccs4)nc(C)c3C)CC2)cc1
inactive	inactive		CS(=O)(=O)N1CCN(c2nc(-c3cccs3)nc3ccccc23)CC1
inactive	inactive		O=S(=O)(c1cccc(Br)c1)N1CCN(c2nc(-c3cccs3)nc3ccccc23)CC1
inactive	inactive		CN1CCOc2cc(S(=O)(=O)N3CCN(c4nc(-c5cccs5)nc5ccccc45)CC3)ccc21
inactive	inactive		O=C(c1ccccc1)N1CCN(c2nc(-c3cccs3)nc3ccccc23)CC1
inactive	inactive		Cc1ccc(S(=O)(=O)N2CCN(c3nc(-c4ccc(CN5CCOCC5)s4)nc4ccccc34)CC2)cc1
inactive	inactive		O=S(=O)(c1ccccc1)N1CCN(c2nc(-c3cccs3)nc3ccccc23)CC1
inactive	inactive		N#Cc1ccccc1S(=O)(=O)N1CCN(c2nc(-c3cccs3)nc3ccccc23)CC1
inactive	inactive		O=S(=O)(c1cccc(Cl)c1)N1CCN(c2nc(-c3ccccc3)nc3ccccc23)CC1
inactive	inactive		O=S(=O)(c1cnc2ccccc2c1)N1CCN(c2nc(-c3cccs3)nc3ccccc23)CC1
inactive	inactive		O=S(=O)(c1ccccc1Cl)N1CCN(c2nc(-c3cccs3)nc3ccccc23)CC1

Activity [1]	Activity [2]	Activity [3]	Compound
inactive	inactive		O=S(=O)(c1ccc2c(c1)OCO2)N1CCN(c2nc(-c3cccs3)nc3ccccc23)CC1
inactive	inactive		Cc1ccc(S(=O)(=O)N(C)CCN(C)c2nc(-c3cccs3)nc3ccccc23)cc1
inactive	inactive		COc1cccc(S(=O)(=O)N2CCN(c3nc(-c4cccs4)nc4ccccc34)CC2)c1
inactive	inactive		O=S(=O)(c1ccsc1)N1CCN(c2nc(-c3cccs3)nc3ccccc23)CC1
inactive	inactive		O=S(=O)(c1ccccc1Br)N1CCN(c2nc(-c3ccccc3)nc3ccccc23)CC1
inactive	inactive		N#Cc1ccc(S(=O)(=O)N2CCN(c3nc(-c4ccccc4)nc4ccccc34)CC2)cc1
inactive	inactive		Cc1ccc(S(=O)(=O)N2CCN(c3nc(-c4ccnnc4)nc4ccccc34)CC2)cc1
inactive	inactive		Cc1ccc(S(=O)(=O)N2CCN(c3nc(-c4cccs4)nc4cccnc34)CC2)cc1
inactive	inactive		COc1ccc(N2CCN(c3nc(-c4cccs4)nc4ccccc34)CC2)cc1
inactive	inactive		O=S(=O)(c1cccs1)N1CCN(c2nc(-c3cccs3)nc3ccccc23)CC1
inactive	inactive		Cc1ccc(S(=O)(=O)N2CCN(c3ncnc4ccccc34)CC2)cc1
inactive	inactive		CC(C)(C)C(=O)OCCNc1nc(-c2cccs2)nc2ccccc12
inactive	inactive		O=S(=O)(c1ccc2c(Cl)cccc2c1)N1CCN(c2nc(-c3cccs3)nc3ccccc23)CC1
inactive	inactive		O=S(=O)(c1ccc(F)cc1)N1CCN(c2nc(-c3ccccc3)nc3ccccc23)CC1
inactive	inactive		Cc1ccc(S(=O)(=O)N2CCN(c3nc(-c4cccs4)nc4ccccc34)CC2)c(C)c1
inactive	inactive		O=S(=O)(c1ccc2c(c1)OCCO2)N1CCN(c2nc(-c3cccnc3)nc3ccccc23)CC1
inactive	inactive		Cc1cc(C)cc(S(=O)(=O)N2CCN(c3nc(-c4cccs4)nc4ccccc34)CC2)c1
inactive	inactive		O=[N+]([O-])c1cccc(S(=O)(=O)N2CCN(c3nc(-c4cccs4)nc4ccccc34)CC2)c1
inactive	inactive		CC(=O)c1nc(N2CCN(S(=O)(=O)c3ccc(C)cc3)CC2)c2ccccc2n1
